Here are results for 3 compounds from ChEMBL document CHEMBL1130078, “Discovery of an orally active series of isoxazoline glycoprotein IIb/IIIa antagonists” (J Med Chem, 1997).

Test [1] deals with T1, Integrin alpha-IIb/beta-3 (Homo sapiens, UniProt P05106+P08514). In words: In vitro inhibition of ADP-induced platelet aggregation in human platelet rich plasma (hPRP). The class given is functional, cell-free.
In test [2] the test system is Rhesus monkey. Nature of the test: Inhibition of ex vivo aggregation in 2 hr after oral dose of 0.3 mg/kg to rhesus monkey. The format is functional, Cercopithecidae. The settings on record: Macaca mulatta. In outline: (§1)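 Rhesus monkeys of either sex, 8–15 years, 6–10 kg, at least two animals/sex per dose, n = 8. Oral gavage by feeding tube of a solution in 0.9% saline (0.5 mL/kg), then water flush. Blood was drawn at various time points from the femoral or saphenous vein into citrate for ex vivo ADP (100 μM)-induced aggregation.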

Test [3] relates to Canis familiaris. In words: Inhibition of platelet aggregation for 12 hr after oral dose of 0.3-0.4 mg/kg to dog. The class given is functional, Canis lupus familiaris. In outline:
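Dogs dosed orally at 0.1–0.4 mg/kg; ex vivo ADP (100 μM)-induced platelet aggregation followed over time up to 12 h, n = 4.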

The subject of test [4] is Rhesus monkey. In words: Inhibition of ex vivo aggregation over 12 hr after oral dose of 0.3 mg/kg to rhesus monkey. The class given is functional, Cercopithecidae. The settings on record: Macaca mulatta. The method, boiled down: as §1
Test [5] has as its target T1, Integrin alpha-IIb/beta-3.
In test [6] the target is T1, Integrin alpha-IIb/beta-3. The source holds these as a separate data set.
Test [7] has as its system Canis familiaris. Nature of the test: Inhibition of ex vivo platelet aggregation after intravenous administration of bolus dose of 0.025 mg/kg to dog. The format is functional. The note with it: Canis lupus familiaris. In outline:
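Dogs given an iv bolus. Ex vivo ADP (100 μM)-induced platelet aggregation measured in samples taken over 5 h.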

T1 sequence (P05106 27-788 limits assumed): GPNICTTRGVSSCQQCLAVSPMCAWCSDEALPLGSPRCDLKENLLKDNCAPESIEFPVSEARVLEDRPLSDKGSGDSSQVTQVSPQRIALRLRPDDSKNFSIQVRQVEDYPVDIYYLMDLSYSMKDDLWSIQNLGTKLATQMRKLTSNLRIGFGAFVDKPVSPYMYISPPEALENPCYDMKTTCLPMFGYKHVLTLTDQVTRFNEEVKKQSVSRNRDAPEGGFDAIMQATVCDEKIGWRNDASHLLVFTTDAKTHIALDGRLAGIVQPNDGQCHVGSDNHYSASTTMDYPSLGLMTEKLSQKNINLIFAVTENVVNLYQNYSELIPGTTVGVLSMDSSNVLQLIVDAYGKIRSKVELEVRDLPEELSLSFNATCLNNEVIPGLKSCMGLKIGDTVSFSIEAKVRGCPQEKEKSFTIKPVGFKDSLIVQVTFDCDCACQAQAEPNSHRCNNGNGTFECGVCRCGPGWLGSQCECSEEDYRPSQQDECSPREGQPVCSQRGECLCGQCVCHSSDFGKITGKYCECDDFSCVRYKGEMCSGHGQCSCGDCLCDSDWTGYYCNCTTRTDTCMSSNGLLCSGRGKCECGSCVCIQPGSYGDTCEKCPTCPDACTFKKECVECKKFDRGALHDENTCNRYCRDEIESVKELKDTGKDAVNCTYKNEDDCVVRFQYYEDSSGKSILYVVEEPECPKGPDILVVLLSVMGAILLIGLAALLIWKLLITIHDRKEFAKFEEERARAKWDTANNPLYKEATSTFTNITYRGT
T1 sequence (P08514 32-887 limits assumed): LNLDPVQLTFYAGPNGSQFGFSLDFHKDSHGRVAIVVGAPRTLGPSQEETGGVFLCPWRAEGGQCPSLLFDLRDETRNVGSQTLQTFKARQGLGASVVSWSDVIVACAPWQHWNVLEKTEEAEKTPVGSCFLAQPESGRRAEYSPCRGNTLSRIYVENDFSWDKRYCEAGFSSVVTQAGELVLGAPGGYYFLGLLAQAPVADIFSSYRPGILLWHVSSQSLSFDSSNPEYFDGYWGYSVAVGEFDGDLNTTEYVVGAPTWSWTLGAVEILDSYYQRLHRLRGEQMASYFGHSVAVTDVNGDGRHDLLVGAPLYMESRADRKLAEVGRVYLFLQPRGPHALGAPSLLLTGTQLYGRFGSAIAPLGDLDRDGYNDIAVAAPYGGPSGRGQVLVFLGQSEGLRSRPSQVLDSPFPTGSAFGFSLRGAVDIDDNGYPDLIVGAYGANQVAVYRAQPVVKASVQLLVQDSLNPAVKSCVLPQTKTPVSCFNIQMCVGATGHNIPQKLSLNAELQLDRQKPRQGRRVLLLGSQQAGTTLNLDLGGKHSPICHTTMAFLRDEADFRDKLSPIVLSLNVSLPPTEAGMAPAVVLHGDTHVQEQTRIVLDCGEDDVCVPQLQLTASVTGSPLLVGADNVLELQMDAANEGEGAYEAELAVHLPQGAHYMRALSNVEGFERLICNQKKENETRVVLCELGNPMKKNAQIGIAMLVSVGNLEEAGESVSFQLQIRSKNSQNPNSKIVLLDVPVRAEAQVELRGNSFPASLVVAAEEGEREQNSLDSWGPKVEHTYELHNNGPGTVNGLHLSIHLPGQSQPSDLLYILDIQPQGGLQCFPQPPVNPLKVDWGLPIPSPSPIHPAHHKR
T1 sequence (P08514 891-1039 limits assumed): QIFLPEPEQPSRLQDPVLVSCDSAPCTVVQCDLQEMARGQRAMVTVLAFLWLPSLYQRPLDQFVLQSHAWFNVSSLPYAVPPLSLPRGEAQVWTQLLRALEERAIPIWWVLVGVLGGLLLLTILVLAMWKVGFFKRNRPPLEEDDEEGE

As to `N=C(N)c1ccc(C2=NOC(CC(=O)NCCC(=O)O)C2)cc1` (configuration not stated), the IC50 in test [1] was found to be 240 nM.
As for `CCCCOC(=O)N[C@@H](CNC(=O)CC1CC(c2ccc(C(=N)N)cc2)=NO1)C(=O)OC.Cl` (some centres not stated), the inhibition in vivo at 0.3 mg/kg was 90% in the test on Rhesus monkey [2] and 60% with Rhesus monkey [4]. In the test on Canis familiaris [3], the Inhibition is on record as above 60%.
For the compound `CCCCOC(=O)N[C@@H](CNC(=O)C[C@H]1CC(c2ccc(C(=N)N)cc2)=NO1)C(=O)O`, the IC50 was 0.25 nM in test [5] and 11 nM in test [6]. In the test with Canis familiaris [7], this compound displayed an inhibition in vivo at 0.025 mg/kg of 90%.

What is called IC50 is the point on the concentration scale where inhibition reaches its midpoint. The term inhibition in vivo denotes the percentage by which the read-out fell short of the control. What is called Inhibition is the share of the control response that was lost under treatment.
